NALP1 inh – inhibitors of NALP1 inflammasome in yeast | S. cerevisiae NALP1/ASC/caspase-1 growth, X-gal OD620, 72 h | inhibition, % at 10 µM | 280,000 compounds, 0.61% hits | AID 2071; in the data active = inhibition mostly above about 24%, no sharp cut-off; inactive = mostly below about 32%
T cruzi repl – T. cruzi replication inhibition; T. cruzi beta-gal in NIH3T3, luminescence, 90 h; inhibition, % (test concentration not listed); 300,000 compounds, 1.4% hits; AID 1885;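 active = mean inhibition across valid replicates above about 55%, limit read from the data; inconclusive = mean below that limit but half or more replicates reach it; inactive = mean below it, under half of replicates reach it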;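 also: signal also drops with host cell toxicity which is not excluded here; 0% = plate median of DMSO wells and 100% = zero luminescence signal; higher percent means less beta-gal luminescence so fewer parasites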
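Incubation – ≥90 h infection period, 3 h prior cell attachment · System – NIH/3T3 fibroblasts plus reporter T. cruzi · Doses – compound pinned at 50 nL/well, DMSO · Read-out basis – percent inhibition of parasite-derived β-gal signal · Signal – luminescent β-galactosidase signal after 60 min lysis · Also added – 5000 T. cruzi trypomastigotes/well · Medium – Low-serum DMEM with 2% FBS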
L major viab – inhibitors of Leishmania major promastigote growth | 200,000 compounds, 9% hits | Leishmania major promastigotes, resazurin fluorescence viability | inhibition, % at 10 µM | AID 1063;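 also: promastigotes grown with compound for 44 hours at 28 °C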
PolyA inhibitor – inhibitors of polyadenylation in S. cerevisiae; S. cerevisiae SKY197-pL101 polyadenylation reporter, beta-gal luminescence; efflux-impaired pdr1/pdr3 knockout yeast; score 100 = 6 SD above DMSO; activity score, % at 12 µM; 300,000 compounds, 0.02% hits; AID 1875;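 active = lowest replicate activity score at least 50, where 100 means six control SD above control mean; inconclusive = lowest score under 50 but half or more replicates reach 50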;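 also: yeast exposed to compound for 9 h at 30 °C; higher score means more reporter readthrough which indicates perturbed polyadenylation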
NALP3 yeast inh – inhibitors of NALP3 inflammasome in yeast | Yeast reconstituted NLRP3/ASC/caspase-1, beta-gal luminescence, 24 h | inhibition, % at 10 µM | 330,000 compounds, 0.39% hits | AID 2825;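 active = inhibition of 50% or more; inactive = inhibition below 50%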;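 also: plate controls were induced DMSO wells for no effect and uninduced yeast grown without galactose for full effect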
Calb FLC – C. albicans growth modulation with fluconazole; C. albicans CaCi-2 + fluconazole, Alamar Blue growth, 48 h; growth inhibition, % (concentration not given with the values); 300,000 compounds, 0.57% hits;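 active = growth inhibition above about 58% in most replicates, limit read from the data, passing the limit was not always enough; inconclusive = exactly half the replicates above a set limit; inactive = most replicates below a set limit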;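 also: all wells also contain fluconazole at 8 µg/ml as a sub-toxic cotreatment; 0% = median of DMSO wells and 100% = median of geldanamycin control wells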
NALP3 yeast conf – confirmation of NALP3 inhibitors in yeast; AID 435006; yeast expressing human NALP3, luminescence; 1,300 compounds, 81% hits; shares compounds with NALP3 yeast inh; inhibition, % at 10 µM; in the data active = inhibition above about 48%
Casp1 ASC ctr – caspase-1-ASC yeast counter-screen hit; shares compounds with NALP3 yeast inh; yeast expressing Caspase-1-ASC, luminescence counter screen; inhibition, % at 10 µM; 1,000 compounds, 66% hits; AID 488784
NALP3 retest – yeast NALP3 inhibition, confirmed on retest; shares compounds with NALP3 yeast inh; yeast expressing human NALP3, luminescence read-out; inhibition, % at 10 µM; 1,000 compounds, 53% hits
The depositor's hits bear a star; ? = inconclusive; · = not tested or not shown; + = active, no number; ! = a repeat was not active. Shown is part of a subset that was picked to be rich in hits. Rule as the data show it, unless noted: active = inhibition above about 50%; inactive = the rest.

SMILES	NALP1 inh	T cruzi repl	L major viab	PolyA inhibitor	NALP3 yeast inh	Calb FLC	NALP3 yeast conf	Casp1 ASC ctr	NALP3 retest
Cc1c2ccccc2c(C)c2c1ccc1ccccc12	·	·	·	·	65*	·	62*	·	·
O=C(CSc1nc2c(c(=O)[nH]1)CCCC2)Nc1ccc(Cl)cc1F	0	-4	3	-9	-16	18	·	·	·
O=C(CN1C(=O)c2ccccc2C1=O)N1CCN(C2c3ccccc3-c3ccccc32)CC1	13	3	27	-10	4	1	·	·	·
NNC(=O)c1sc2cc(C(F)(F)F)cnc2c1-c1cccs1	-6	13	1	8	2	-7	·	·	·
CC(C)C(=O)Nc1c2c(nn1-c1ccc(F)cc1)CS(=O)(=O)C2	5	-24	·	-8	8	2	·	·	·
NC(=NCCCCCCN=C(N)/N=C(\N)Nc1ccc(Cl)cc1)/N=C(\N)Nc1ccc(Cl)cc1	21	56*!	·	7	69*	106*	74*	61*	52*
COc1ccccc1C(C[N+](=O)[O-])c1c(N)n(C)c(=O)n(C)c1=O (stereo unspecified)	+	-21	·	-14	77*	39*	51*	75*	49
O=C(NC1=NCCS1)c1sc2ccccc2c1Cl	29	6	-1	-10	52*	-19	63*	·	·
O=C(N/N=C/c1ccco1)c1cc2ccccc2o1	22	-2	·	29	64*	·	74*	64*	63*
COc1ccc(OC)c(CCNC(=O)c2ccc(CS(=O)Cc3ccc(Cl)cc3)o2)c1 (stereo unspecified)	4	1	·	13	4	-11	·	·	·
CCCc1nc(SCc2cccnc2)c2c(=O)n(C)c(=O)n(C)c2n1	32	11	84*	-13	54*	10	66*	57*	47
OCCCNc1cc(-c2ccccc2)nc2cc(-c3ccc(F)cc3)nn12	13	19	·	8	28	8	·	·	·
CCN(CC)CCNCc1ccc(Br)cc1OCC(=O)NCc1ccccc1	3	5	6	-14	-15	6	·	·	·
Cc1ccc2[nH]c3c(c2c1)CCN(C)C3	11	9	·	-25	16	16	·	·	·
O=C(Nc1cccc(NC(=O)c2ccc(-c3ccc(Br)cc3)o2)c1)c1ccccc1	4	13	4	-21	10	9	·	·	·
NCCNC(=O)c1c(O)c2cccc3c2n(c1=O)CCC3	35*	17	·	5	61*	4	75*	51*	46
O=C(CCCc1nc2ccccc2s1)NNC(=O)CCN1CCN(Cc2ccccc2)CC1	-4	-1	-3	-6	16	14	·	·	·
COc1ccc(CSCCN)cc1Cl	12	2	13	-62	68*	-8	69*	71*	73*
O=C(C[C@H]1C/C=C\C[C@H](NC(=O)OCC2c3ccccc3-c3ccccc32)C(=O)OC[C@H](Cc2ccccc2)NC1=O)N[C@H](CO)Cc1ccccc1	·	·	·	·	12	·	·	·	·
O=C1/C(=C/c2ccccc2[N+](=O)[O-])COc2ccccc21	6	5	100*	-14	71*	?	62*	85*	74*
COc1cc(NC(=O)c2cccc(Cl)c2)ccc1NC(=O)c1cccs1	15	·	4	·	41	-20	·	·	·
CCOC(=O)CCCCNCc1ccccc1	0	-8	-8	18	10	8	·	·	·
N#Cc1nc(COc2ccc(Br)cc2)oc1N1CCCC1	12	-3	-1	-12	54*	34	62*	50*	41
CN(CCO)c1cc(Sc2nc3ccccc3s2)c2nonc2c1[N+](=O)[O-]	-10	46	8	-9	62*	?	65*	·	·
COC(=O)c1sc2nc3c(cc2c1N)CCCC3	-9	-1	-1	-14	51*	46	66*	64*	58*
SMILES	NALP1 inh	T cruzi repl	L major viab	PolyA inhibitor	NALP3 yeast inh	Calb FLC	NALP3 yeast conf	Casp1 ASC ctr	NALP3 retest
CC1CCCCN1S(=O)(=O)c1cnc(Cl)c(Br)c1 (stereo unspecified)	58	-17	10	-8	55*	6	54*	·	·
O=C(O)CCNc1cc2ccccc2cc1C(=O)O	-2	-6	12	-10	7	2	·	·	·
Cc1ccc2oc(=O)cc(CN3CCCCC3)c2c1	10	-4	·	11	-14	2	·	·	·
COc1ccccc1N1CCN(C(=O)C(=O)c2c(C)[nH]c3ccccc23)CC1	3	1	·	-3	7	20	·	·	·
O=C(CBr)Nc1c2c(nn1-c1ccccc1)CSC2	22	-13	·	18	10	52	·	·	·
Cc1ccccc1OCCn1c(=S)[nH]c2ccccc21	11	-23	·	-20	53*	-43	79*	67*	42
CN(C)C(CNC(=O)c1ccc2nccnc2c1)c1ccco1 (stereo unspecified)	·	·	·	·	1	·	·	·	·
COc1ccc(-c2cc(C)no2)cc1S(=O)(=O)N(C)c1ccc(C)cc1	14	1	·	-4	19	34	·	·	·
Cc1nc2sc(-c3ccccc3)cc2c(=O)n1-n1cccc1	-15	3	-4	-17	52*	-5	71*	58*	44
CC(C)(C)C(=O)/C(=C\c1ccc([N+](=O)[O-])cc1)n1cncn1	55*	?	100*	-70	74*	107*	65*	·	·
O=C(CN1C(=O)NC2(CCCCCCC2)C1=O)Nc1ccc(Cl)cc1	·	·	·	·	8	·	·	·	·
CCNC(=O)COC(=O)c1csc2c1CCCC2	32	-7	-8	?	56*	-6	24	·	·
CN1CCSc2ccc(C(=O)Nc3cccc(F)c3)cc21	12	9	·	-1	67*	15	82*	·	·
FC(F)(F)Sc1ccc(NC(=S)NCc2ccccc2)cc1	19	33	·	-17	53*	-35	24	·	·
CCc1c(C2(O)CCCCC2)[nH]c2ncccc12	·	·	·	·	8	·	·	·	·
CCOC(=O)c1c(-c2ccccc2)nc2ccccn12	87*	-6	8	-44	97*	4	99*	99*	99*
COC(=O)c1ccc(C(C(=O)NC2CCCCC2)N(CCc2ccccc2)C(=O)Cc2cccs2)cc1 (stereo unspecified)	-20	1	-6	-4	10	-17	·	·	·
Cn1c(Sc2ccc(C(F)(F)F)cc2[N+](=O)[O-])nnc1-c1ccccc1	11	14	30	-17	15	23	·	·	·

High-throughput results from PubChem BioAssay.
